The record followed here is ChEMBL document CHEMBL1275566, “MexCD-OprJ multidrug efflux system of Pseudomonas aeruginosa: involvement in chlorhexidine resistance and induction by membrane-damaging agents dependent upon the AlgU stress response sigma factor” (2008).

Values after ≈ are worked out from the molar mass of the structure shown. Active and inactive are the calls of the source. Where only a bound is given, the exact number is not on record here.

Experiment [1] deals with Pseudomonas aeruginosa. In words: Induction of mexCD-oprJ expression in Pseudomonas aeruginosa PAO1 K767 at 3 ug/ml after 2.5 hrs by semiquantitative RT-PCR. It is filed as functional, organism-based.
Experiment [2] has as its system Pseudomonas aeruginosa. In words: Induction of mexCD-oprJ expression in Pseudomonas aeruginosa PAO1 K767 at 2.5 ug/ml after 2.5 hrs by semiquantitative RT-PCR. It is filed as functional, organism-based.
Experiment [3] has as its system Pseudomonas aeruginosa. Nature of the experiment: Induction of PmexCD-oprJ-lacZ expression in Pseudomonas aeruginosa K2899 at 16 ug/ml by beta-galactosidase reporter assay. It is filed as functional, organism-based. (In general: A reporter such as luciferase makes a cellular process visible.)
For experiment [4], the system named is Pseudomonas aeruginosa. Nature of the experiment: Induction of PmexCD-oprJ-lacZ expression in AlgU-negative Pseudomonas aeruginosa K2901 at 0.16 ug/ml by beta-galactosidase reporter assay. The class given is functional, organism-based.
Experiment [5] has as its system Pseudomonas aeruginosa. In words: Antimicrobial activity against CDJ-positive and AlgU-negative Pseudomonas aeruginosa K2897. The class given is functional. In short, it runs like this: (§1)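 Broth susceptibility testing of P. aeruginosa strains in LB at 37°C. Strains are defined by mexCD-oprJ status (CDJ+ means present and CHX-inducible but not expressed untreated; CDJ− means deleted) and by algU status.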

In experiment [6] the test system is Pseudomonas aeruginosa. In words: Induction of PmexCD-oprJ-lacZ expression in Pseudomonas aeruginosa K2899 at 3.1 ug/ml by beta-galactosidase reporter assay. It is filed as functional, organism-based.
For experiment [7], the system named is Pseudomonas aeruginosa. In words: Induction of mexCD-oprJ expression in Pseudomonas aeruginosa K2895 harboring plasmid pMMB206. The class given is functional, organism-based.
Experiment [8] relates to Pseudomonas aeruginosa. In words: Induction of PmexCD-oprJ-lacZ expression in Pseudomonas aeruginosa K2899 at 0.125 ug/ml by beta-galactosidase reporter assay. The class given is functional, organism-based.
The test system of experiment [9] is Pseudomonas aeruginosa. Nature of the experiment: Antimicrobial activity against CDJ -negative Pseudomonas aeruginosa K2891. The class given is functional.
Experiment [10] has as its system Pseudomonas aeruginosa. In words: Induction of PmexCD-oprJ-lacZ expression in AlgU-negative Pseudomonas aeruginosa K2901 at 11.6 ug/ml by beta-galactosidase reporter assay. It is filed as functional, organism-based.
In experiment [11] the test system is Pseudomonas aeruginosa. In words: Induction of mexCD-oprJ expression in mexB and mexXY deficient and AlgU-positive Pseudomonas aeruginosa K1542 at 2.5 ug/ml by semiquantitative RT-PCR. The class given is functional, organism-based.
Experiment [12] concerns Pseudomonas aeruginosa. In words: Induction of PmexCD-oprJ-lacZ expression in Pseudomonas aeruginosa K2899 at 8 ug/ml by beta-galactosidase reporter assay. The class given is functional, organism-based.
The test system of experiment [13] is Pseudomonas aeruginosa. Nature of the experiment: Antimicrobial activity against CDJ-negative and AlgU-positive Pseudomonas aeruginosa K1521. The class given is functional. A digest of the protocol:
as §1

Experiment [14] deals with Pseudomonas aeruginosa. In words: Induction of mexCD-oprJ expression in Pseudomonas aeruginosa K2895 harboring plasmid pMMB206 carrying AlgU gene. The class given is functional, organism-based.
Experiment [15] relates to Pseudomonas aeruginosa. Nature of the experiment: Antimicrobial activity against CDJ-positive and AlgU-negative Pseudomonas aeruginosa K2443 harboring plasmid pMMB206. The class given is functional.
Experiment [16] relates to Pseudomonas aeruginosa. Nature of the experiment: Antimicrobial activity against CDJ-negative and AlgU-positive Pseudomonas aeruginosa K2896. It is filed as functional.
For experiment [17], the system named is Pseudomonas aeruginosa. In words: Antimicrobial activity against NfxB-and AglU-negative Pseudomonas aeruginosa K2895 harboring plasmid pMMB206 carrying AlgU gene. It is filed as functional.
Experiment [18] deals with Pseudomonas aeruginosa. In words: Induction of PmexCD-oprJ-lacZ expression in AlgU-negative Pseudomonas aeruginosa K2901 at 3.1 ug/ml by beta-galactosidase reporter assay. The class given is functional, organism-based.
In experiment [19] the test system is Pseudomonas aeruginosa. In words: Antimicrobial activity against CDJ-positive and AlgU-negative Pseudomonas aeruginosa K2443 harboring plasmid pMMB206 carrying AlgU gene. It is filed as functional.
Experiment [20] concerns Pseudomonas aeruginosa. Nature of the experiment: Induction of PmexCD-oprJ-lacZ expression in AlgU-negative Pseudomonas aeruginosa K2901 at 16 ug/ml by beta-galactosidase reporter assay. The class given is functional, organism-based.
Experiment [21] relates to Pseudomonas aeruginosa. In words: Induction of mexCD-oprJ expression in mexB and mexXY deficient and AlgU-negative Pseudomonas aeruginosa K2897 at 0.33 ug/ml by semiquantitative RT-PCR. It is filed as functional, organism-based.
The subject of experiment [22] is Pseudomonas aeruginosa. In words: Antimicrobial activity against NfxB- and AlgU-negative Pseudomonas aeruginosa K2895 harboring plasmid pMMB206. It is filed as functional.
In experiment [23] the test system is Pseudomonas aeruginosa. In words: Induction of PmexCD-oprJ-lacZ expression in Pseudomonas aeruginosa K2899 at 15 ug/ml by beta-galactosidase reporter assay. It is filed as functional, organism-based.
Experiment [24] relates to Pseudomonas aeruginosa. In words: Antimicrobial activity against CDJ and AlgU-positive Pseudomonas aeruginosa K1542. It is filed as functional.
Experiment [25] deals with Pseudomonas aeruginosa. Nature of the experiment: Induction of PmexCD-oprJ-lacZ expression in Pseudomonas aeruginosa K2899 at 1.25 ug/ml by beta-galactosidase reporter assay. It is filed as functional, organism-based.
The subject of experiment [26] is Pseudomonas aeruginosa. Nature of the experiment: Antimicrobial activity against CDJ -positive Pseudomonas aeruginosa K2889. The class given is functional. A digest of the protocol: as §1
Experiment [27] relates to Pseudomonas aeruginosa. Nature of the experiment: Induction of mexCD-oprJ expression in AlgU-negative and NfxB-negative Pseudomonas aeruginosa K2895.
For experiment [28], the system named is Pseudomonas aeruginosa. In words: Antimicrobial activity against NfxB- and AlgU-negative Pseudomonas aeruginosa K2895. The class given is functional.
Experiment [29] has as its system Pseudomonas aeruginosa. Nature of the experiment: Induction of mexCD-oprJ expression in AlgU and NfxB-positive Pseudomonas aeruginosa K767. It is filed as functional, organism-based.
For experiment [30], the system named is Pseudomonas aeruginosa. Nature of the experiment: Antimicrobial activity against CDJ-positive and AlgU-negative Pseudomonas aeruginosa K2443. It is filed as functional.
The subject of experiment [31] is Pseudomonas aeruginosa. In words: Induction of PmexCD-oprJ-lacZ expression in AlgU-negative Pseudomonas aeruginosa K2901 at 0.125 ug/ml by beta-galactosidase reporter assay. It is filed as functional, organism-based.
Experiment [32] has as its system Pseudomonas aeruginosa. In words: Antimicrobial activity against CDJ and AlgU-negative Pseudomonas aeruginosa K2898. The class given is functional. A digest of the protocol:
as §1

Experiment [33] relates to Pseudomonas aeruginosa. In words: Antimicrobial activity against CDJ and AlgU-positive Pseudomonas aeruginosa K767. The class given is functional.
The test system of experiment [34] is Pseudomonas aeruginosa. Nature of the experiment: Induction of PmexCD-oprJ-lacZ expression in AlgU-negative Pseudomonas aeruginosa K2901 at 15 ug/ml by beta-galactosidase reporter assay. The class given is functional, organism-based.
Experiment [35] has as its system Pseudomonas aeruginosa. Nature of the experiment: Antimicrobial activity against NfxB-negative and AlgU-positive Pseudomonas aeruginosa K1536. It is filed as functional.
Experiment [36] has as its system Pseudomonas aeruginosa. Nature of the experiment: Induction of mexCD-oprJ expression in AlgU-positive and NfxB-negative Pseudomonas aeruginosa K1536. The class given is functional, organism-based.
Experiment [37] has as its system Pseudomonas aeruginosa. In words: Induction of PmexCD-oprJ-lacZ expression in AlgU-negative Pseudomonas aeruginosa K2901 at 8 ug/ml by beta-galactosidase reporter assay. It is filed as functional, organism-based.
Experiment [38] has as its system Pseudomonas aeruginosa. Nature of the experiment: Induction of PmexCD-oprJ-lacZ expression in Pseudomonas aeruginosa K2899 at 11.6 ug/ml by beta-galactosidase reporter assay. It is filed as functional, organism-based.
The test system of experiment [39] is Pseudomonas aeruginosa. In words: Induction of mexCD-oprJ expression in Pseudomonas aeruginosa PAO1 K767 at 100 ug/ml after 2.5 hrs by semiquantitative RT-PCR. The class given is functional, organism-based.

Turning to `CCCCC(CC)CNC(=N)NC(=N)NCCCCCCNC(=N)NC(=N)NCC(CC)CCCC` (centres undefined), the outcome with Pseudomonas aeruginosa [1] was Active.
Broadly, the MIC is the smallest concentration in the dilution series that meets the test's criterion for growth inhibition. Consider `N=C(NCCCCCCNC(=N)NC(=N)Nc1ccc(Cl)cc1)NC(=N)Nc1ccc(Cl)cc1` [CHLORHEXIDINE], for which the result in the experiment with Pseudomonas aeruginosa [2], with Pseudomonas aeruginosa [3], in the experiment on Pseudomonas aeruginosa [4], in the experiment on Pseudomonas aeruginosa [6], with Pseudomonas aeruginosa [7] and in the experiment on Pseudomonas aeruginosa [8] was Active. Besides, the result in the experiment on Pseudomonas aeruginosa [10], in the experiment on Pseudomonas aeruginosa [11], in the experiment on Pseudomonas aeruginosa [12], with Pseudomonas aeruginosa [14], in the experiment on Pseudomonas aeruginosa [18] and with Pseudomonas aeruginosa [20] was Active. In addition, the result with Pseudomonas aeruginosa [21], with Pseudomonas aeruginosa [23], in the experiment with Pseudomonas aeruginosa [25], with Pseudomonas aeruginosa [27], in the experiment with Pseudomonas aeruginosa [29] and in the experiment with Pseudomonas aeruginosa [31] was Active. The result with Pseudomonas aeruginosa [34], in the experiment on Pseudomonas aeruginosa [36], in the experiment with Pseudomonas aeruginosa [37] and in the experiment with Pseudomonas aeruginosa [38] was Active. In addition, the MIC against Pseudomonas aeruginosa [5] was determined as 1.25 µg/mL (≈ 2.47 µM); against Pseudomonas aeruginosa [9], 10 µg/mL (≈ 19.8 µM); with Pseudomonas aeruginosa [13], 5 µg/mL (≈ 9.89 µM); in the experiment with Pseudomonas aeruginosa [15], 2.5 µg/mL (≈ 4.95 µM); in the experiment on Pseudomonas aeruginosa [16], 2.5 µg/mL (≈ 4.95 µM); in the experiment with Pseudomonas aeruginosa [17] it was 20 µg/mL (≈ 39.6 µM). In addition, the MIC in the experiment on Pseudomonas aeruginosa [19] is 10 µg/mL (≈ 19.8 µM); against Pseudomonas aeruginosa [22], 2.5 µg/mL (≈ 4.95 µM); in the experiment on Pseudomonas aeruginosa [24], 10 µg/mL (≈ 19.8 µM); with Pseudomonas aeruginosa [26], above 50 µg/mL; against Pseudomonas aeruginosa [28], 2.5 µg/mL (≈ 4.95 µM); in the experiment on Pseudomonas aeruginosa [30], 2.5 µg/mL (≈ 4.95 µM). The MIC with Pseudomonas aeruginosa [32] was 0.625 µg/mL (≈ 1.24 µM); with Pseudomonas aeruginosa [33] it was 10 µg/mL (≈ 19.8 µM); against Pseudomonas aeruginosa [35], 20 µg/mL (≈ 39.6 µM).
Consider CETRIMIDE, for which, in the experiment with Pseudomonas aeruginosa [39], the result was Active.
